Assay outcomes from PubChem BioAssay.
The list is not random: actives were taken first. Their share in the collection is about 3.1%.
PAFAH1B2 FP inh: PAFAH1B2 (human) inhibition. inhibition, % at 3.39 µM. P68402. 340,000 compounds, 1.2% hits. AID 492953. recombinant PAFAH1B2, FP-rhodamine activity probe, fluorescence polarization;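 active means inhibition above the mean of all tested compounds plus 3 SD, cut at about 24% in these data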;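 further: 0% = enzyme with DMSO and 100% = wells lacking PAFAH1B2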
pPAFAH inh: inhibitors of human plasma PAF acetylhydrolase (pPAFAH); Q13093; recombinant pPAFAH, FP-rhodamine probe fluorescence polarization; inhibition, % at 3.39 µM; 330,000 compounds, 1.5% hits;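 active means inhibition above the mean inhibition across the screen plus 3 SD, cut at about 25% in these data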;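 further: inhibitors block binding of the rhodamine activity-based probe so polarization drops; 0% = enzyme with DMSO and 100% = wells lacking pPAFAH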
Target sequence (Q13093 whole entry, looked up): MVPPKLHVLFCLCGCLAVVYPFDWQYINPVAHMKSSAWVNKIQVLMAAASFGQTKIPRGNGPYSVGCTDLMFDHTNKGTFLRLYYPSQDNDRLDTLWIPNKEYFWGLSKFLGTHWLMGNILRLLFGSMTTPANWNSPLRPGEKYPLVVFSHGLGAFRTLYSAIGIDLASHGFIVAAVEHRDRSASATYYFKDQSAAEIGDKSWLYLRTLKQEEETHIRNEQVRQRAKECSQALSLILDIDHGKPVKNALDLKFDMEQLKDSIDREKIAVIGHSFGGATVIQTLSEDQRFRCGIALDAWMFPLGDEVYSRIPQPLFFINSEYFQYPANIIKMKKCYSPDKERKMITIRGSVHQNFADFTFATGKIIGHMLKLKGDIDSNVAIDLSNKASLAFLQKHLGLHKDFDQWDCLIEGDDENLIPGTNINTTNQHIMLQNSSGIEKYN
PAFAH2 FP inh: inhibitors of human PAFAH2. recombinant PAFAH2, FP-rhodamine activity probe, fluorescence polarization. AID 492956. Q99487. 340,000 compounds, 0.99% hits. inhibition, % at 3.39 µM;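 active means inhibition above the mean over all tested compounds plus 3 SD, cut at about 30% in these data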;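 further: inhibitors block probe labeling of enzyme so polarization drops; 0% = enzyme with DMSO and 100% = wells lacking PAFAH2 protein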
Apaf1 inhib: blocks human Apaf-1 apoptosome activity. reconstituted apoptosome caspase-3 activity, DEVD-Rh110 fluorescence. inhibition, % at 20 µM. O14727. 330,000 compounds, 0.71% hits; active means inhibition of at least 40% at 20 µM;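 further: plate controls were DMSO wells for no effect and DEVD-CHO caspase inhibitor wells for full effect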
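Medium: Hepes buffer, pH 7.5 / System: biochemical Apaf-1 apoptosome reconstitution / Measured by: Rh110 fluorescence, excitation 480 nm, emission 540 nm / Times: compound with Apaf-1, dATP, procaspase-3 30 min, then 50 min reaction, room temperature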
PAFAH1B3 FP inh: blocks human PAF acetylhydrolase 1B catalytic subunit 3; recombinant PAFAH1B3, FP-rhodamine probe, fluorescence polarization; 340,000 compounds, 0.28% hits; inhibition, % at 3.39 µM;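 active means inhibition above the screen-wide average of all tested compounds plus 3 SD, cut at about 25% in these data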;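 further: 0% = enzyme with DMSO only and 100% = wells lacking PAFAH1B3 protein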
Apaf-1 inh conf2: confirmation of Apaf-1 inhibitors; shares compounds with Apaf1 inhib; reconstituted apoptosome, caspase-3 DEVD-Rh110 fluorescence; inhibition, % at 20 µM; 1,800 compounds, 25% hits;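 active means mean inhibition of at least 40% at 20 µM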;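 further: plate controls were DMSO wells for no effect and DEVD-CHO caspase inhibitor control wells for full effect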
Rh110 interf inh: interferes with Rh110 fluorescence, flagging false Apaf-1 inhibitors | shares compounds with Apaf1 inhib | AID 504615 | 1,800 tested, under 10 active | activation (fluorescence interference), % at 20 µM | Rh110 fluorescence interference, quenched caspase reaction;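 active means signal rise of 40% or more at 20 µM, treated as a fluorescence artifact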
Apaf1 inh interf: shows fluorescence interference in the Apaf-1 inhibitor assay format | shares compounds with Apaf1 inhib | fluorescence interference counterscreen, Apaf-1 assay format | IC50, µM | 460 tested, under 10 active | AID 588538; call rule not given here
Numbers without * were called inactive; / = no result given; ! = repeats disagree.

SMILES	PAFAH1B2 FP inh	pPAFAH inh	PAFAH2 FP inh	Apaf1 inhib	PAFAH1B3 FP inh	Apaf-1 inh conf2	Rh110 interf inh	others
COc1ccccc1C=NN=C(N)C(N)=NN=Cc1ccccc1OC	-3	/	-2	/	-6	/	/
O=C(CCN1CCCCO1)N1CCCC(Nc2cccc(F)c2)C1 (stereo not drawn)	8	3	-2	8	8	/	/
CCCCCOC(=O)c1c(N)n(CCOC)c2nc3ccccc3nc12	3	1	10	94*	9	27	13
CC(=O)Nc1ccc(S(=O)(=O)NCc2ccc3c(c2)cc(C)n3C)cc1	6	10	11	51*	2	4	2
COc1ccc2c(c1)Cc1sc(NC(C)=O)nc1-2	8	-3	18	73*	12	16	-4
C#CCOCCOCCOCCNc1nc(N2CCN(C(=O)CCCCCCCCCCNC(=O)[C@H]([C@@H](C)CC)n3cc(CCCCCN)nn3)CC2)nc(N2CCN(C(=O)CCCCCCCCCCNC(=O)[C@H](CO)n3cc(CCCCCN)nn3)CC2)n1	-2	-1	4	71*	1	48*	9	Apaf1 inh interf=>100
COc1ccc(N=C2NC(=O)/C(=C\c3ccco3)S2)cc1	-1	8	7	13	1	/	/
Cc1cc(N2CCN(c3ccc([N+](=O)[O-])c4cccnc34)CC2)c2ccccc2n1	4	4	3	60*	8	47*	2	Apaf1 inh interf=>100
O=C(CCNC(=O)c1ccc(Cl)cc1)NCCCN1CCOCC1	2	5	-5	48*	16	36	-3
COc1ccc(NS(=O)(=O)c2cccc(C(=O)N3CCCCCCC3)c2)cc1	8	34*	5	45*	9	39	17
Cc1ccc(N/C(N)=N/c2nc(C)cc(N3CCCCC3)n2)c(C)c1	1	-6	2	20	5	/	/
CCOc1ccccc1N1CSC2=C(C#N)C(c3c(OC)ccc4ccccc34)CC(=O)N2C1 (stereo not drawn)	-1	15	7	41*	1	22	4
CCN1CCN(C(c2cccs2)C(C)NC(=O)NC2CCCCC2)CC1 (stereo not drawn)	4	0	1	-1	5	/	/
COc1ccc2[nH]c3c(c2c1)CCN1C(=O)C(CC(=O)NCCC2=CCCCC2)C[C@H](C(=O)N2CCOCC2)[C@@]31CCC1CCCC1 (stereo partly drawn)	2	1	-1	44*	3	29	16
O=C(CNC(=O)c1ccncc1)N/N=C/c1cc(Br)ccc1O	8	0	3	0	11	/	/
COc1cc(O)c(NC(C)=O)c2nonc12	5	-2	-5	87*	7	23	8
COc1ccc(CNC(=O)/C=C/c2ccc(S(=O)(=O)NCc3ccco3)cc2)cc1OC	-7	16	-2	4	4	/	/
O=C(c1nc2ccc(Cl)cn2c1CNCCc1cnccn1)N1CCCCCCC1	10	6	-1	-4	1	/	/
Cc1ccc(S(=O)(=O)Cn2nnnc2C(CC(C)C)N2CCN(C3CCCC3)CC2)cc1 (stereo not drawn)	4	4	10	2	0	/	/
COc1ccc(-c2oc3ncnc(NCCN4CCOCC4)c3c2-c2ccc(OC)cc2)cc1	1	4	-7	42*	2	25	15
COc1ccccc1-c1sc2cc3c(cc2c1-c1ccc(OCCN2CCOCC2)cc1)OCO3	-5	10	-5	23	-8	/	/
O=C(NCc1cccnc1)c1cccc(S(=O)(=O)Nc2cccc(Cl)c2)c1	3	22	3	0	2	/	/
CC(C)c1ccc(/C=N/Nc2cc(N3CCOCC3)nc(N3CCOCC3)n2)cc1	10	0	4	62*	12	46*	11	Apaf1 inh interf=>100
CCOc1ccc(CCNC(=O)c2ccc(OCc3c(C)noc3C)cc2)cc1OCC	8	-1	-9	4	3	/	/
Cc1cccc(/C=N/NC(=O)C(C)Nc2cccc3ccccc23)n1 (stereo not drawn)	9	8	21	91*	17	20	10
SMILES	PAFAH1B2 FP inh	pPAFAH inh	PAFAH2 FP inh	Apaf1 inhib	PAFAH1B3 FP inh	Apaf-1 inh conf2	Rh110 interf inh	others
CC(C)(C)c1cc(C(=O)NNC(=O)c2ccc(Cl)cc2)no1	9	4	10	2	6	/	/
COc1ccccc1N1CCN(C(c2cccs2)C(C)NS(=O)(=O)c2ccccc2)CC1 (stereo not drawn)	1	2	7	55*	-3	46*	3	Apaf1 inh interf=>100
CCN1/C(=C/C(C)=C/c2sc3ccccc3[n+]2CC)Sc2ccccc21	-182	-117	-299	53*	-277	61*	30	Apaf1 inh interf=51*
O=C(O)CCCC(=O)Nc1ccc(Cl)cc1	5	1	1	5	2	/	/
CC(C)(C)C(=O)Nc1nc2c(s1)CN(Cc1ccccc1)CC2	7	0	2	6	12	/	/
COn1c2c(c3c4nonc4ccc31)CCCC2	3	4	9	47*	13	52*	10
CCc1ccc(NC(=S)Nc2cccc3cnccc23)cc1	3	3	7	89*	-6	43*	21	Apaf1 inh interf=>100
CCOC(=O)c1c(N)n(CCOC(=O)c2cccs2)c2nc3ccccc3nc12	2	11	-2	95*	8	10	9
CCc1ccc2nc(NC(=O)CSCc3c(C)noc3C)sc2c1	6	6	-1	46*	5	29	5
COc1ccc(Cc2nnc(NC(=O)c3ccccc3C)s2)cc1	0	8	0	0	7	/	/
COc1ccc(S(=O)(=O)N2CCN(c3ccc4nnc(-c5ccc(F)cc5)n4n3)CC2)cc1	-1	1	-4	51*	0	47*	0	Apaf1 inh interf=>100
Cc1ccc(C(=O)NCC(=O)NC2CCC(C)CC2)s1 (stereo not drawn)	4	2	-1	-3	4	/	/
O=C(NCc1ccccc1Cl)c1ccc(CS(=O)Cc2ccc(Cl)cc2)o1 (stereo not drawn)	7	14	-4	-2	-1	/	/
COc1ccc2nc(C)cc(N/N=C/c3ccc(F)cc3)c2c1	3	9	9	50*	-2	12	5
Cc1nnc(NC(=O)C2CC(=O)N(c3ccccc3)C2)s1 (stereo not drawn)	3	-8	-3	12	7	/	/
CC1Cc2ccccc2N1C(=O)COC(=O)c1ccc(O)cc1 (stereo not drawn)	4	2	2	-14	-6	/	/
c1ccc(-c2sc3ccccc3c2-c2ccc(OCCN3CCCCC3)cc2)cc1	6	-2	8	52*	4	6	9
